Data as given in ChEMBL document CHEMBL1127338, “Synthesis and antifungal activity of 1,3,2-benzodithiazole S-oxides” (J Med Chem, 1994).
≈ marks a conversion by molar mass, not a printed value.

Legend:
Assay type in all cases: functional
Candida albicans [1] = assay: Antifungal activity against Candida albicans CCH442 strain
Procedure, shortened: (§1)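 MIC determined by microtiter broth dilution in yeast nitrogen base with 0.05% glucose. Inoculum came from an overnight plate culture, at a final 5×10^4 cfu/mL. Plates were incubated at 35 °C for 24-48 h. MIC was taken as the lowest drug concentration completely inhibiting visible growth. 10231, 442 and 579A are clinical isolates; 38247 is a nonclinical amphotericin-resistant strain.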

Candida albicans [2] = assay: Antifungal activity against Candida albicans 579A strain; procedure, shortened: as §1
Candida albicans [3] = assay: Antifungal activity against Candida albicans 10231 strain; procedure, shortened: as §1
Candida albicans [4] = assay: Antifungal activity against Candida albicans 38247 strain; procedure, shortened: as §1

| Compound | MIC (Candida albicans [1]) [µg/mL] | MIC (Candida albicans [2]) [µg/mL] | MIC (Candida albicans [3]) [µg/mL] | MIC (Candida albicans [4]) [µg/mL] |
| --- | --- | --- | --- | --- |
| COCC(Cc1ccccc1)N1Sc2ccccc2[S+]1[O-] (stereo not given) | 3.12 (≈ 9.77 µM) | 3.12 (≈ 9.77 µM) | 3.12 (≈ 9.77 µM) | 3.12 (≈ 9.77 µM) |
| CCCN1Sc2ccccc2S1 | 12.5 (≈ 63.3 µM) | 3.12 (≈ 15.8 µM) | 3.12 (≈ 15.8 µM) | 25 (≈ 127 µM) |
| [O-][S+]1c2c(F)c(F)c(N3CCOCC3)c(F)c2SN1Cc1ccccc1 (stereo not given) | 50 (≈ 125 µM) | 25 (≈ 62.4 µM) | 50 (≈ 125 µM) | 12.5 (≈ 31.2 µM) |
| c1ccc2c(c1)SN(C1CC1)S2 | 50 (≈ 256 µM) | 25 (≈ 128 µM) | 25 (≈ 128 µM) | 50 (≈ 256 µM) |
| CC(c1ccccc1)N1Sc2ccccc2[S+]1[O-] (stereo not given) | 1.56 (≈ 5.66 µM) | 1.56 (≈ 5.66 µM) | 1.56 (≈ 5.66 µM) | 3.12 (≈ 11.3 µM) |
| [O-][S+]1c2ccccc2SN1C12CC3CC(CC(C3)C1)C2 (stereo not given) | 25 (≈ 81.8 µM) | 12.5 (≈ 40.9 µM) | 6.25 (≈ 20.5 µM) | 50 (≈ 164 µM) |
| [O-][S+]1c2ccccc2SN1C(c1ccccc1)c1ccccc1 (stereo not given) | 12.5 (≈ 37 µM) | 6.25 (≈ 18.5 µM) | 25 (≈ 74.1 µM) | 25 (≈ 74.1 µM) |
| COc1cc(CN2Sc3ccccc3[S+]2[O-])cc(OC)c1OC (stereo not given) | 12.5 (≈ 35.6 µM) | 12.5 (≈ 35.6 µM) | 12.5 (≈ 35.6 µM) | 3.12 (≈ 8.88 µM) |
| [O-][S+]1c2ccccc2SN1CC1CCCCC1 (stereo not given) | 1.56 (≈ 5.83 µM) | 1.56 (≈ 5.83 µM) | 1.56 (≈ 5.83 µM) | 3.12 (≈ 11.7 µM) |
| [O-][S+]1c2ccccc2SN1Cc1ccc2ccccc2c1 (stereo not given) | 6.25 (≈ 20.1 µM) | 3.12 (≈ 10 µM) | 3.12 (≈ 10 µM) | 12.5 (≈ 40.1 µM) |
| COc1ccc2c(c1)SN(Cc1ccccc1)[S+]2[O-] (stereo not given) | 0.78 (≈ 2.68 µM) | 0.78 (≈ 2.68 µM) | 0.78 (≈ 2.68 µM) | 3.12 (≈ 10.7 µM) |
| Cc1cccc2c1SN(Cc1ccccc1)[S+]2[O-] (stereo not given) | 25 (≈ 90.8 µM) | 12.5 (≈ 45.4 µM) | 12.5 (≈ 45.4 µM) | 25 (≈ 90.8 µM) |
| [O-][S+]1c2ccccc2SN1CCc1ccncc1 (stereo not given) | 100 (≈ 362 µM) | 100 (≈ 362 µM) | 100 (≈ 362 µM) | 100 (≈ 362 µM) |
| [O-][S+]1c2ccccc2SN1c1ccc(F)c(F)c1 (stereo not given) | 25 (≈ 88.2 µM) | 100 (≈ 353 µM) | 25 (≈ 88.2 µM) | 25 (≈ 88.2 µM) |
| C[C@@H]1[C@H](O)[C@@H](C)/C=C/C=C/C=C/C=C/C=C/C=C/C=C/[C@H](O[C@@H]2O[C@H](C)[C@@H](O)[C@H](N)[C@@H]2O)C[C@@H]2O[C@](O)(C[C@@H](O)C[C@@H](O)[C@H](O)CC[C@@H](O)C[C@@H](O)CC(=O)O[C@H]1C)C[C@H](O)[C@H]2C(=O)O [AMPHOTERICIN B] | 0.78 (≈ 0.844 µM) | 1.56 (≈ 1.69 µM) | 1.56 (≈ 1.69 µM) | 25 (≈ 27.1 µM) |
